PMC12552610 (Nature Communications, 2025)

Target: Aβ (AD brain homogenates) (Homo sapiens, UniProt P05067)
Assay: Competition of PiB against [3H]ACI-Aβ ref on AD brain homogenates
Assay type: binding
In short: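 Insoluble AD brain fraction prepared by high-salt, Triton X-100 and sucrose ultracentrifugation steps. Competitor serially diluted from 2000 nM to 0.14 nM against tritiated Aβ reference ligand at 15 nM. Run in 50 mM Tris pH 7.5, 0.9% NaCl, 0.1% BSA for 2 h at RT, in duplicate. Samples vacuum-filtered on GF/C, washed five times with ice-cold Tris, then scintillation-counted.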

Chain of Aβ (AD brain homogenates) (P05067 672-713): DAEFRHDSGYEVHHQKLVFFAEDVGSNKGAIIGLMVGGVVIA

displacement of Aβ ref cmpd: can be displaced by it
Structure (SMILES): CNc1ccc(-c2nc3ccc(O)cc3s2)cc1 [Pittsburg compound B, 2-(4-(Methylamino)phenyl)benzo[d]thiazol-6-ol]
